Experimental data as given in ChEMBL document CHEMBL1135426, “Synthesis, receptor potency, and selectivity of halogenated diphenylpiperidines as serotonin 5-HT2A ligands for PET or SPECT brain imaging” (J Med Chem, 2002).

Assays:
[1] = target: T1, 5-hydroxytryptamine receptor 2A (Homo sapiens, UniProt P28223); assay: Tested on genetically transfected COS7 cell membranes selectively expressing human 5-hydroxytryptamine 2A receptor, using [3H]ketanserin as radioligand; assay type: cell-based, COS-7
Summary of the method: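 Membranes of transfected COS-7 cells expressing human 5-HT2A, with 1.0 nM [3H]ketanserin, room temperature, 60 min. 10 µM altanserin as blank. Filtration and scintillation counting. Competition curves over ≥6 concentrations yield IC50 ± SE. Ki obtained by Cheng-Prusoff from the radioligand apparent Kd.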

[2] = target: T2, 5-hydroxytryptamine receptor 2C (Homo sapiens, UniProt P28335); assay: Tested on transfected cell membranes selectively expressing human 5-hydroxytryptamine 2C receptor using [3H]mesulergine
T2 sequence (P28335 whole entry): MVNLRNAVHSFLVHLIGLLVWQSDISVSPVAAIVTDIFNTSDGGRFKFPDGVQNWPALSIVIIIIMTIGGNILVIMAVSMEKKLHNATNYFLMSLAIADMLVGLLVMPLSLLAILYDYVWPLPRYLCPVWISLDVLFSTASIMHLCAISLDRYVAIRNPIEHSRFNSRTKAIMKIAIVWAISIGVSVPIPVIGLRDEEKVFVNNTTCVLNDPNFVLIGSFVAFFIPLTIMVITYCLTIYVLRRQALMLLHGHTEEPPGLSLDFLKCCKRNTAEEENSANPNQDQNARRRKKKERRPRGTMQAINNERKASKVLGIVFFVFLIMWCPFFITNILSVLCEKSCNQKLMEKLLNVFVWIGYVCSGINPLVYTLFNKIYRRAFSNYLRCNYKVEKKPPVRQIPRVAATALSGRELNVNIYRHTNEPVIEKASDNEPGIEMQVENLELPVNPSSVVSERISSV
Summary of the method: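 Transfected cell membranes expressing human 5-HT2C, incubated with 0.80 nM [3H]mesulergine at room temperature for 60 min. Nonspecific binding with 10 µM clozapine. Filtration and scintillation counting. IC50 ± SE from concentration-inhibition curves, converted to Ki by Cheng-Prusoff using the radioligand Kd.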

[3] = target: 5-hydroxytryptamine receptor 6 (Homo sapiens, UniProt P50406); assay: Tested on cell membranes from transfected cells selectively expressing human 5-hydroxytryptamine 6 receptor incubated with 1 nM [3H]LSD
Summary of the method: (§1)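 Membranes (1-10 µg protein) from transfected cells expressing human 5-HT6 or 5-HT7, incubated with 1 nM [3H]LSD, room temperature, 90 min, in the dark. 10 µM clozapine as blank. Filter harvest and tritium counting. IC50 from multi-concentration competition, converted to Ki via Cheng-Prusoff.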

[4] = target: 5-hydroxytryptamine receptor 7 (Homo sapiens, UniProt P34969); assay: Tested on cell membranes from transfected cells selectively expressing human 5-hydroxytryptamine 7 receptor incubated with 1 nM [3H]LSD; summary of the method: as §1
[5] = target: T3, Adrenergic receptor alpha-2 (Rattus norvegicus, UniProt P22086+P19328+P22909); assay: Binding affinity (Ki) at Alpha-2 adrenergic receptor homogenates of whole rat brain were incubated [3H]MK-912 for 80 min at room temperature, using […] as the blank agent; assay type: tissue-based
T3 sequence (P22086 whole entry): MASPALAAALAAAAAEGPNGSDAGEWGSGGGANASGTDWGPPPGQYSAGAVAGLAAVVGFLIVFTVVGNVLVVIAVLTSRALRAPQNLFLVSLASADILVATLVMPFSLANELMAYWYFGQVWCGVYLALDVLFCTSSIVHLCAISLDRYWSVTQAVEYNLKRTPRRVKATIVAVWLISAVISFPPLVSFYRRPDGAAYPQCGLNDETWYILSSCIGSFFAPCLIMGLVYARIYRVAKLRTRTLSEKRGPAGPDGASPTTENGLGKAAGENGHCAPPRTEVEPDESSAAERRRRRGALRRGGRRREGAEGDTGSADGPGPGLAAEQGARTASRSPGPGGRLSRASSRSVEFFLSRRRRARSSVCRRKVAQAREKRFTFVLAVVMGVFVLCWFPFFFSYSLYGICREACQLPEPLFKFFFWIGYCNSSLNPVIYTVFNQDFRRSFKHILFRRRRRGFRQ
T3 sequence (P19328 whole entry): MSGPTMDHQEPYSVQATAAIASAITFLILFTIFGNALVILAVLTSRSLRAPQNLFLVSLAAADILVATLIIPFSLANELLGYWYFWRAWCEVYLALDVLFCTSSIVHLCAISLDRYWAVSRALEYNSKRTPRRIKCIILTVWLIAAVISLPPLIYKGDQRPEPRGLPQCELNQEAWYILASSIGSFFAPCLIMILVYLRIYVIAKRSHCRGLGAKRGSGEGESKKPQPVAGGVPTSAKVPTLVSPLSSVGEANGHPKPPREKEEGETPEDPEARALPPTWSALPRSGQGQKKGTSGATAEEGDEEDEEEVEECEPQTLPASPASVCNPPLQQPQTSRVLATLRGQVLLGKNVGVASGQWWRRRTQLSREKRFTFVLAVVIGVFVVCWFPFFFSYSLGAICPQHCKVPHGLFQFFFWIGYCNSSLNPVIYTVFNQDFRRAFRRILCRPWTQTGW
T3 sequence (P22909 whole entry): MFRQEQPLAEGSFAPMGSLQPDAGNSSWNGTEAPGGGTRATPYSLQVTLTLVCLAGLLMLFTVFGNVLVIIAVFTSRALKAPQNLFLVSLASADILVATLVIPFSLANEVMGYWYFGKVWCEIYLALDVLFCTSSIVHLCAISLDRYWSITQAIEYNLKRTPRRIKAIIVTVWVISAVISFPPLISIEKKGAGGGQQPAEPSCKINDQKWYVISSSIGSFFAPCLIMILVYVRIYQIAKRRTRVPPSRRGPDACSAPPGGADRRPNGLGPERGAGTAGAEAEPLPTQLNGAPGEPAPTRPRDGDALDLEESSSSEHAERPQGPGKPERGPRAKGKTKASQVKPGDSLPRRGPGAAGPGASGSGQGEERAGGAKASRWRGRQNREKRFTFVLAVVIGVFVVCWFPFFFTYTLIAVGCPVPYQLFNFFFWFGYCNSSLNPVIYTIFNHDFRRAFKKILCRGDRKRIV
Summary of the method: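 Whole rat brain homogenate (minus cerebellum) with 1.0 nM [3H]MK-912, 80 min at room temperature. 10 µM phentolamine defines nonspecific binding. Filter harvest and scintillation counting. Concentration-inhibition curves (≥6 concentrations) give IC50 ± SE, converted to Ki via Cheng-Prusoff with the radioligand's apparent Kd.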

[6] = target: T4, Adrenergic receptor alpha-1 (Rattus norvegicus, UniProt P15823+P23944+P43140); assay: Binding affinity (Ki) at Alpha-1 adrenergic receptor using rat brain cells with prazosin (0.20 nM) as a radioligand and […] as a blank agent; assay type: cell-based
T4 sequence (P15823 whole entry): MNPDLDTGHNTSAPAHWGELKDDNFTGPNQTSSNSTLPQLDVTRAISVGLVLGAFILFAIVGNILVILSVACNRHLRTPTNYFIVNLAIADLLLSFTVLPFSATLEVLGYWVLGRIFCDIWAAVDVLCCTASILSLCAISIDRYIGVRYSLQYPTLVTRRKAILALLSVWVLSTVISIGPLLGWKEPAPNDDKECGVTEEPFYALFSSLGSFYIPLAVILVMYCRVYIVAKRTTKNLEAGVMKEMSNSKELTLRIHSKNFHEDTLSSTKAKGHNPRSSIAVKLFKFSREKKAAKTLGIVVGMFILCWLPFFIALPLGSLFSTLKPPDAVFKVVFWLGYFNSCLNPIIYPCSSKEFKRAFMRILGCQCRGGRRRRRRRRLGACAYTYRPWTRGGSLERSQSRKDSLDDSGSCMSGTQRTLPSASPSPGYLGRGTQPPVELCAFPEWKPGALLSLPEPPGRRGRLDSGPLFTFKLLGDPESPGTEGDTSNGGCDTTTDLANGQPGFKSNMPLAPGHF
T4 sequence (P23944 whole entry): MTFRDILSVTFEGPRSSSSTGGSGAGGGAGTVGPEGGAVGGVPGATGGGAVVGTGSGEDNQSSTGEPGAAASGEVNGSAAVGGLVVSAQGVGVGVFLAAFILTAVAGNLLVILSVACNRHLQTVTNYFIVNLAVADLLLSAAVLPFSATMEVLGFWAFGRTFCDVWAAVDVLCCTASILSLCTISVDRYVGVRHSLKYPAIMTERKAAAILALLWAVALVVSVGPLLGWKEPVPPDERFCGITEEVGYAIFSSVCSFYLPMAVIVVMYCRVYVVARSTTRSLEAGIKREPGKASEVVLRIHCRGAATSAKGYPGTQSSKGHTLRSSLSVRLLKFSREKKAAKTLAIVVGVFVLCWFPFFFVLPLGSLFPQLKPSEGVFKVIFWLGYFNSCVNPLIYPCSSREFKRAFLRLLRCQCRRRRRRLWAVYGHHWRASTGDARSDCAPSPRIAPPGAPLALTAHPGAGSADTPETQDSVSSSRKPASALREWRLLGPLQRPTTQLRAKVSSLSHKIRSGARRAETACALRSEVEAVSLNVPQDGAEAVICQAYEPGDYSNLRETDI
T4 sequence (P43140 whole entry): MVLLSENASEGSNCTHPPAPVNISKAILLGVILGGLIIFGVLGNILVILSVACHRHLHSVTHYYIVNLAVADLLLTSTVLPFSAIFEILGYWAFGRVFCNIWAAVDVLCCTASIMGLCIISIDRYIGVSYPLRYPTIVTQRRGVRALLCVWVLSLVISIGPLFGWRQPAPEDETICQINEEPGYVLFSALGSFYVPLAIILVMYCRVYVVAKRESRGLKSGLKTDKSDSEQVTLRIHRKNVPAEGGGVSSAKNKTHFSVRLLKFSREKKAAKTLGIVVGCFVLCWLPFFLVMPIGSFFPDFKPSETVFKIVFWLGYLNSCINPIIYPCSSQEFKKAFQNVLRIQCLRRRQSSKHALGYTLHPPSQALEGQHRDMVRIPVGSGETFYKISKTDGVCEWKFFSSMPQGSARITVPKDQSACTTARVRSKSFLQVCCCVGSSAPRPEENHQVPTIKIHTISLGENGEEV
Summary of the method: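 Whole rat brain homogenate (excluding cerebellum) incubated with 0.20 nM [3H]prazosin, 30 °C, 30 min. Nonspecific binding defined with 2 µM phentolamine. Filtration harvest, tritium counted by scintillation. Screened at 1 and 10 µM; ≥6 concentrations if ≥30% inhibition at 1 µM. IC50 from curve fit, converted to Ki by Cheng-Prusoff using the radioligand Kd.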

D(2) dopamine receptor = D(2) dopamine receptor (Rattus norvegicus, UniProt P61169); assay: Binding affinity (Ki) at Dopamine receptor D2 using rat caudate cells with nemonapride (0.075 nM) as a radioligand and […] as a blank agent
Summary of the method: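 Rat caudate-putamen homogenate incubated with 75 pM [3H]nemonapride at 30 °C for 90 min. Nonspecific binding defined with 10 µM haloperidol. Bound radioactivity collected on glass fiber filters and counted. IC50 ± SE from ≥6-concentration inhibition curves, converted to Ki by Cheng-Prusoff using the radioligand Kd.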

[7] = target: T4, Adrenergic receptor alpha-1; assay: Binding affinity at Alpha-1 adrenergic receptor using rat forebrain cells with prazosin (0.20 nM) as radioligand and […] as blank agent
[8] = target: T4, Adrenergic receptor alpha-1; assay: Binding affinity (Ki) at Alpha-1 adrenergic receptor using rat forebrain cells with prazosin (0.20 nM) as a radioligand and […] as a blank agent
[9] = target: T1, 5-hydroxytryptamine receptor 2A; assay: Binding affinity against 5-hydroxytryptamine 2A receptor in humans
Summary of the method: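 Membranes of transfected COS-7 cells expressing human 5-HT2A, with 1.0 nM [3H]ketanserin, room temperature, 60 min. 10 µM altanserin as blank. Filtration and scintillation counting. Ki obtained by Cheng-Prusoff from the radioligand apparent Kd.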

Chain of 5-hydroxytryptamine receptor 6 (P50406 whole entry): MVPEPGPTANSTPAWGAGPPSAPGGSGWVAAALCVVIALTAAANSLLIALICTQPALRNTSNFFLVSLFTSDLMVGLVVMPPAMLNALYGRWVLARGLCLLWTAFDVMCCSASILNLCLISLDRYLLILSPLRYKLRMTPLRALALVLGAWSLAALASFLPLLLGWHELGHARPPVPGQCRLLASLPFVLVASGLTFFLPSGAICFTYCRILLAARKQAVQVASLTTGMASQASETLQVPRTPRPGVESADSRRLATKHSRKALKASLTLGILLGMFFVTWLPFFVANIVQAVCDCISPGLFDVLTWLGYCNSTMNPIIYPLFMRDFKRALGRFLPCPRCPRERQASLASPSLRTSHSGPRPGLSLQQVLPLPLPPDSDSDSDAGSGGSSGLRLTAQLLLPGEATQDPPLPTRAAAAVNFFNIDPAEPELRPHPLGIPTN
T1 sequence (P28223 whole entry): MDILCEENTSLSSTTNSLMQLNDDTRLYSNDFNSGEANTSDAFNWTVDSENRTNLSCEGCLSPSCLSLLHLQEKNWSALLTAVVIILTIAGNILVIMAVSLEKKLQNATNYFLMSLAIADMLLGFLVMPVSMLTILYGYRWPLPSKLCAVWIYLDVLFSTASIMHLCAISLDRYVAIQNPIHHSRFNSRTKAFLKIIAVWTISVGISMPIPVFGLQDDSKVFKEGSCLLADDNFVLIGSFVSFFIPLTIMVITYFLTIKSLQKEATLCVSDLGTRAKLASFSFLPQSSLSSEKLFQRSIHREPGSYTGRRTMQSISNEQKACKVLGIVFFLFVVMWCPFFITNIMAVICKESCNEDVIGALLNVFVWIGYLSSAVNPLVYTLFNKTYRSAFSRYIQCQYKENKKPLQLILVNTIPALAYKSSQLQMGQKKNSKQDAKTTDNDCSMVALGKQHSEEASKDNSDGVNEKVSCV
Chain of 5-hydroxytryptamine receptor 7 (P34969 whole entry): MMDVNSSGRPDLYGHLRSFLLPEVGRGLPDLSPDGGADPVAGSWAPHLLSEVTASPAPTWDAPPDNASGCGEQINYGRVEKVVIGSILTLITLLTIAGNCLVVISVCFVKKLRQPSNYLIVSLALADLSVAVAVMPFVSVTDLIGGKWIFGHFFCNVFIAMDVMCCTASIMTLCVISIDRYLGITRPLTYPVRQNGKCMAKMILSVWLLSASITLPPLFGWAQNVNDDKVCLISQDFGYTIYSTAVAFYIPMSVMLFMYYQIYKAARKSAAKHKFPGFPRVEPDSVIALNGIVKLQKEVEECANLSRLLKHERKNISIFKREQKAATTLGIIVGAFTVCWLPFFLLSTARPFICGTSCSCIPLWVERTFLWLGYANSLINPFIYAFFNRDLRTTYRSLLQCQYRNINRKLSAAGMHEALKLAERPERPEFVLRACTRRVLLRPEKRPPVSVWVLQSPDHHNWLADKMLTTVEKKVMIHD
Chain of D(2) dopamine receptor (P61169 whole entry): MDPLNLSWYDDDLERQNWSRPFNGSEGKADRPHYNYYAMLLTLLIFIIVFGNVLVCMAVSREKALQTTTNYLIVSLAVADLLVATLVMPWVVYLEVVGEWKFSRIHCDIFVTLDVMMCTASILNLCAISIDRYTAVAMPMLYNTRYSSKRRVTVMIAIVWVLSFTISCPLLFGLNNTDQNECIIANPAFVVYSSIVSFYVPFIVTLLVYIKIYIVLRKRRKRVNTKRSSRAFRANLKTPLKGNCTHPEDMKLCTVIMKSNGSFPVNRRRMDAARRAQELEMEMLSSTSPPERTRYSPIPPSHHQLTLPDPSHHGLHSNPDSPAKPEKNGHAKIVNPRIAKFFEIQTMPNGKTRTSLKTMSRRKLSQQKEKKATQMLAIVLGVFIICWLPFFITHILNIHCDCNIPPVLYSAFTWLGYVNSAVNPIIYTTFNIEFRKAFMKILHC

Row | Structure (SMILES) | Ki [1] [nM] | Ki [2] [nM] | Ki [3] [nM] | Ki [4] [nM] | Ki [5] [nM] | Ki (D(2) dopamine receptor) [nM] | other results
1 | OC(c1ccc(F)cc1)C1CCN(Cc2ccc(I)cc2)CC1 (stereo not drawn) | > 10000 |  |  |  |  |  | 
2 | OC(c1ccc(F)cc1)C1CCN(Cc2cccc(I)c2)CC1 (stereo not drawn) | > 10000 |  |  |  |  |  | 
3 | OC(c1ccc(F)cc1)C1CCN(CCc2ccc(F)cc2)CC1 (stereo not drawn) | 1.63 | 503 | > 10000 | 1340 | 1032 | > 10000 | Ki [7]: 303 nM
4 | OC(c1ccc(F)cc1)C1CCN(CCc2ccc(I)cc2)CC1 (stereo not drawn) | 32.1 |  |  |  |  |  | 
5 | O=C(c1ccc(F)cc1)C1CCN(Cc2ccc(I)cc2)CC1 | 227 |  |  |  |  |  | 
6 | O=C(c1ccc(F)cc1)C1CCN(CCn2c(=S)[nH]c3ccccc3c2=O)CC1 [ALTANSERIN] |  |  |  |  |  |  | Ki [9]: 0.3 nM
7 | OC(c1ccc(F)cc1)C1CCN(Cc2ccccc2I)CC1 (stereo not drawn) | > 10000 |  |  |  |  |  | 
8 | O=C(c1ccc(F)cc1)C1CCN(Cc2ccccc2I)CC1 | 191 |  |  |  |  |  | 

Continued, in another order:

Row | Ki [1] [nM] | Ki [2] [nM] | Ki [3] [nM] | Ki [4] [nM] | Ki [5] [nM] | Ki (D(2) dopamine receptor) [nM] | Structure (SMILES) | other results
9 | 0.51 | 16.6 | 48.9 | 8.76 | 244 | 51.8 | O=C(c1ccc(F)cc1)C1CCN(CCc2cccc(I)c2)CC1 | Ki [6]: 4.92 nM
10 | 12.7 |  |  |  |  |  | O=C(c1ccc(F)cc1)C1CCN(Cc2cccc(I)c2)CC1 | 
11 | 13.1 |  |  |  |  |  | OC(c1ccc(F)cc1)C1CCN(CCc2cccc(I)c2)CC1 (stereo not drawn) | 
12 | 9.54 | 493 | 3000 | 63 | 614 | 453 | O=C(c1ccc(F)cc1)C1CCN(CCc2ccc(F)cc2)CC1 | Ki [7]: 33.6 nM
13 | 1.95 | 35.5 | 138 | 3.68 | 140 | 1.3 | O=C(c1ccc(F)cc1)C1CCN(CCc2ccccc2I)CC1 | Ki [7]: 24.8 nM
14 | 9.34 |  |  |  |  |  | O=C(c1ccc([N+](=O)[O-])cc1)C1CCN(CCc2ccccc2)CC1 | 
15 | 3.62 | 144 | 300 | 7.32 | 381 | 176 | O=C(c1ccc(F)cc1)C1CCN(CCc2ccc(I)cc2)CC1 | Ki [8]: 26.1 nM
16 | 0.91 | 28.6 | 430 | 101 | 813 | > 10000 | OC(c1ccc(F)cc1)C1CCN(CCc2ccccc2I)CC1 (stereo not drawn) | Ki [8]: 108 nM
17 | 1.15 |  |  |  |  |  | O=[N+]([O-])c1ccc(C(O)C2CCN(CCc3ccccc3)CC2)cc1 (stereo not drawn) | 
